Assay results collected from several papers.
Protocols differ between the studies behind these lines.
Matrix: Caco-2

Structure (SMILES) | conditions | efflux ratio
Cc1ccc(N(c2ccc(NC(=O)CN(C)c3ccccc3N3CCCC3=O)cc2)C(C)C)cc1 | – | 2.3
O=c1cc(-c2ccc(O)cc2)oc2c([C@@H]3O[C@H](CO)[C@@H](O)[C@H](O)[C@H]3O)c(O)cc(O)c12 | 200 µg/mL | 1.28
O=C(NCc1nc(-c2ccc(C(F)(F)F)cc2)cs1)[C@H]1CCCN(C(=O)CO[C@H]2CCCNC2)C1 | – | 160
N#Cc1ccc(C[C@H](Nc2nnc(-c3ccc(F)cc3)s2)C(=O)N2CCc3ccccc32)cc1 | 100 µM, 2 h | > 20
N[C@@H](COCC(=O)N1CCC[C@H](C(=O)NCc2nc(-c3ccc(C(F)(F)F)cc3)cs2)C1)c1ccccc1 | – | 11
CO/N=C(\C(=O)N[C@@H]1C(=O)N2C(C(=O)O)=C(CSC(=O)c3ccco3)CS[C@H]12)c1csc(N)n1 | 200 µg/mL, 2 h, pH 7.4 | 1.96
O=C(NCc1nc(-c2ccc(C(F)(F)F)cc2)cs1)[C@H]1CCCN(C(=O)COCCN2CCCCC2)C1 | – | 27
O=C1CCC(N2Cc3cc(C4CCN(Cc5ccccc5)CC4)ccc3C2=O)C(=O)N1 (stereo not shown) | 10 µM, 2 h | 1.9
O=c1c(O[C@@H]2O[C@H](CO)[C@H](O)[C@H](O)[C@H]2O)c(-c2ccc(O)c(O)c2)oc2cc(O)cc(O)c12 | 200 µg/mL | 1.56
CC(C)c1nc(N(C)S(C)(=O)=O)nc(-c2ccc(F)cc2)c1/C=C/[C@@H](O)C[C@@H](O)CC(=O)O | 5 µM, 2 h | 142
CCOCC(=O)N1CCC[C@H](C(=O)NCc2nc(-c3ccc(C#N)nc3)cs2)C1 | – | 4.3
N#Cc1ccc(C[C@H](Nc2c(Nc3ccc(Br)cc3)c(=O)c2=O)C(=O)N2CCc3ccccc32)cc1 | 100 µM, 2 h | > 20
COc1cc(NC(=O)Cn2cc(Cl)c3cc(F)c(-c4cnn(C)c4)cc32)cc(OC)c1OC | – | 18.2
